Experimental data published in ChEMBL document CHEMBL1177722, “Computer-aided identification of Trypanosoma brucei uridine diphosphate galactose 4'-epimerase inhibitors: toward the development of novel therapies for African sleeping sickness” (J Med Chem, 2010).
pEC50, pIC50: −log10 of the molar value.

Tests used:
[1] = target: T1, UDP-galactose 4-epimerase (Trypanosoma brucei, UniProt Q8T8E9); test: Inhibition of hexahistidine-tagged Trypanosoma brucei UDP-galactose-4'epimerase expressed in Escherichia coli
T1 sequence (Q8T8E9 whole entry): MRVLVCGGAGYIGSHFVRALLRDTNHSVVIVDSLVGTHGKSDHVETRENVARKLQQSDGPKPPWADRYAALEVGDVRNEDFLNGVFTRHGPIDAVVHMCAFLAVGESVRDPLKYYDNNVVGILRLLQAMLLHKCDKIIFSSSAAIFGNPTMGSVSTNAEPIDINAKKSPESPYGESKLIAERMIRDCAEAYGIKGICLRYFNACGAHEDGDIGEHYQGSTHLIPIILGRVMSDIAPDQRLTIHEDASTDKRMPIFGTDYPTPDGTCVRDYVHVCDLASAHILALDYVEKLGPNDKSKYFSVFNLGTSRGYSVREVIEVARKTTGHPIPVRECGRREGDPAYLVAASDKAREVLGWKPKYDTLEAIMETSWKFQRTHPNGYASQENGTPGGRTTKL
Summary of the method: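 Recombinant enzyme reacted with 100 μM UDP-Gal and 100 μM β-NAD+ (5 μg/mL enzyme, 1 mM Tris pH 7.6, 1% DMSO), with or without inhibitor (0.03-100 μM), at 37 °C for 30 min. Quenched with NaOH. UDP-Gal to UDP-Glc conversion followed by HPAEC, detection at 260 nm. IC50 from a four-parameter fit over three independent experiments.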

Trypanosoma brucei = test: Antitrypanosomal activity against Trypanosoma brucei after 3 days by alamar blue assay; type: functional, organism-based; settings: 72 h
Summary of the method: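 Cultured T. brucei seeded at 1 × 10^4 cells/ml in 384-well format, incubated with or without inhibitor (100 μM to 30 nM) for three days; viable cells then counted by Alamar Blue read-out; EC50 derived from the dose series.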

MRC5 = test: Cytotoxicity against human MRC5 cells after 3 days by alamar blue assay; type: cell-based; settings: MRC5, 72 h
Summary of the method: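 Cultured human MRC5 cells at 1 × 10^4 cells/ml in 384-well format, incubated with or without inhibitor over 100 μM to 30 nM for three days. Viable cell number then counted by Alamar blue.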

SMILES	pIC50 [1]	pEC50 (Trypanosoma brucei)	pEC50 (MRC5)
COC1C(OC(=O)c2ccc(C)[nH]2)C(O)C(Oc2ccc3c(O)c(NC(=O)c4ccc(O)c(CC=C(C)C)c4)c(=O)oc3c2Cl)OC1(C)C (centres undefined)	5.30	5.36	< 4.30
O=C(O)c1ccccc1-c1ccccc1C(=O)Nc1ccc2c(c1)Cc1cc(NC(=O)c3ccccc3-c3ccccc3C(=O)O)ccc1-2	6.05	< 4.30	< 4.30
O=C(O)c1ccccc1-c1ccccc1C(=O)Nc1ccc2c(c1)C(O)c1ccccc1-2 (centres undefined)	5.17	< 4.30	< 4.30
O=C(O)c1cc(Cl)ccc1-c1ccc(Cl)cc1C(=O)NC1=CC2=C(CC1)c1c(Cl)cc(Cl)cc1C2	5.74	< 4.30	4.45
O=C(O)c1ccccc1-c1ccccc1C(=O)Nc1ccc2c(c1)nc(O)c1ccccc12	5.44	< 4.30	< 4.30
CCn1c2ccccc2c2cc(NC(=O)c3ccccc3-c3ccccc3C(=O)O)ccc21	5.25	< 4.30	< 4.30
O=C(O)c1ccccc1-c1ccccc1C(=O)Nc1ccc2c(c1)Cc1ccccc1-2	5.34	< 4.30	< 4.30
O=C(O)c1ccccc1-c1ccccc1C(=O)Nc1ccc2c(c1)C(=O)c1ccccc1-2	5.55	< 4.30	< 4.30
O=C(O)c1ccccc1-c1ccccc1C(=O)Nc1ccc2c(c1)oc(=O)c1ccccc12	5.49		< 4.30
O=C(O)c1ccccc1-c1ccccc1C(=O)Nc1ccc2c(c1)-c1ccccc1C2	5.38	< 4.30	< 4.30
O=C(O)c1ccccc1-c1ccccc1C(=O)Nc1cccc2c1-c1ccccc1C2	5.10	< 4.30	< 4.30
O=C(O)c1ccccc1-c1ccccc1C(=O)Nc1ccc2c(c1)Cc1cc(F)ccc1-2	5.42	< 4.30	< 4.30
O=C(O)c1ccccc1-c1ccccc1C(=O)Nc1cc2c3ccccc3ccc2c2ccccc12	5.59		< 4.30
O=C(O)c1cc(Cl)ccc1-c1ccc(Cl)cc1C(=O)Nc1ccc2c(c1)Cc1ccccc1-2	5.48		< 4.30
